The values that follow come from ChEMBL document CHEMBL1123670, “Inhibitors of cyclic AMP phosphodiesterase. 2. Structural variations of N-cyclohexyl-N-methyl-4-[(1,2,3,5-tetrahydro- 2-oxoimidazo[2,1-b]quinazolin-7-yl)-oxy]butyramide (RS-82856)” (J Med Chem, 1987).

Experiment [1] deals with T1, Phosphodiesterase; PDE3 & PDE4 (Homo sapiens) (UniProt P27815+Q14432+Q08499+Q07343+Q13370+Q08493). The experiment in a line: In vivo inhibition of cyclic AMP phosphodiesterase from dog heart. Summed up: (§1)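 Cyclic AMP phosphodiesterase prepared from human platelets (IC50, nM) or from rat or dog heart tissue (IC25, nM). Each agent tested at five inhibitor concentrations in triplicate. IC50/IC25 read graphically from the dose-response curve.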

The target in experiment [2] is T2, Phosphodiesterase 3 (Homo sapiens, UniProt Q14432+Q13370). The experiment in a line: Inhibition of human platelet cAMP phosphodiesterase at 10e-4 M.
Experiment [3] concerns the target T2, Phosphodiesterase 3. Put plainly: Inhibition of human platelet cAMP phosphodiesterase, 20% inhibition at E-4M.
The species named for experiment [4] is Homo sapiens. The experiment in a line: Inhibition of ADP-induced platelet aggregation at 100 uM concentration. The experiment is classed as functional.
Experiment [5] deals with T2, Phosphodiesterase 3. Put plainly: In vitro inhibition of cyclic AMP phosphodiesterase from human platelets.
For experiment [6], the species on record is Homo sapiens. The experiment in a line: Ratio of IC50 of inhibition of platelet aggregation to IC50 of inhibition of platelet PDE. The experiment is classed as functional. An outline of the steps:
(§2)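 Efficacy index is the IC50 for inhibition of ADP-induced platelet aggregation divided by the IC50 for human platelet PDE inhibition. Both IC50s come from graphical dose-response curves (five concentrations, triplicate).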

Experiment [7] can be described thus: In vivo inhibition of cyclic AMP phosphodiesterase from rat heart. Particulars: in the assay text read “In vitro” for “In vivo”; call rule not given here. An outline of the steps: as §1
The species entered for experiment [8] is Homo sapiens. Put plainly: Ratio of IC50 of inhibition of platelet aggregation to IC50 of inhibition of platelet PDE (Efficacy index). The experiment is classed as functional. Summed up: as §2
Experiment [9] in a line: Inhibition of ADP-induced platelet aggregation. The experiment is classed as functional. An outline of the steps:
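ADP-induced platelet aggregation. Read-out is the rate of change in percentage transmission of the primary aggregation phase after 5 min incubation. Each agent tested at five concentrations in triplicate, with experiments repeated at least twice using platelets from different donors. IC50 (μM) determined graphically.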

In experiment [10] the target is T1, Phosphodiesterase; PDE3 & PDE4 (Homo sapiens). Put plainly: Inhibition of canine cardiac cAMP phosphodiesterase. The experiment is classed as protein assay. Particulars: Canis lupus familiaris; target entry is the homologue from another species. An outline of the steps:
as §1

Experiment [11] concerns the target T2, Phosphodiesterase 3. Put plainly: Inhibition of human platelet cAMP phosphodiesterase. Summed up:
as §1

Setting [12] is: Canis lupus familiaris; in the assay text read “In vitro” for “In vivo”; target entry is the homologue from another species.
Where [13] appears, read: Canis lupus familiaris; target entry is the homologue from another species; in the assay text read “In vitro” for “In vivo”.

For orientation: IC25 means the point of the concentration-response curve where the effect stands at 25%. Higher therefore signals a need for much substance. One may read the inhibition as the percentage by which the read-out fell short of the control. The low end stands for a response near the control, the high end for a response far below the control. In general, IC50 refers to the concentration at which inhibition is half-maximal. Read a low IC50 as inhibition by little substance. For the compound `CN(C(=O)CCCOc1cccc2c1NC1=NC(=O)CN1C2)C1CCCCC1`, it took 1.6 µM to reach the 25% level in [1] (setting [12]) (IC25). Besides, the inhibition against Phosphodiesterase 3 [2] was 20%. Moreover, the 50% inhibitory concentration (IC50) on Phosphodiesterase 3 [3] was above 100 µM; in the experiment listed under Homo sapiens [4] it was “Not Active”.
In experiment [1] (setting [13]), `CN(C(=O)CCCOc1ccc2c(c1)CN1C(=N2)NC(=O)[C@H]1Cc1ccccc1)C1CCCCC1` had a concentration for an effect of 25% (IC25) above 10 µM. For the same compound, the IC50 entry was “Not Active” in the experiment filed under Homo sapiens [4] and above 10 µM against Phosphodiesterase 3 [5].
`CN(C(=O)CCCOc1ccc2c(c1)CN1NC(=O)NC1=N2)C1CCCCC1`: the IC25 in experiment [1] (setting [12]) came to 0.18 µM. Moreover, the half-maximal inhibitory concentration (IC50) entry is “Not Active” in the experiment filed under Homo sapiens [4] and 0.5 µM at Phosphodiesterase 3 [5].
As to `COc1ccc(C(=O)N2CCN(c3ccc4c(c3)CCC(=O)N4)CC2)cc1OC` [VESNARINONE], the Ratio in the experiment filed under Homo sapiens [6] was determined as 608. The same compound came in with a half-inhibitory concentration (IC50) against Phosphodiesterase 3 [5] of 6.2 µM.
Take `CN(C(=O)CCCOc1ccc2c(c1)CN1C(=N2)NC(=O)[C@@H]1Cc1ccccc1)C1CCCCC1`: the IC25 in [1] (setting [13]) is above 10 µM. Further, the results for the half-inhibitory concentration (IC50) entry in the experiment listed under Homo sapiens [4] and at Phosphodiesterase 3 [5] were “Not Active” and above 10 µM, respectively.
In experiment [1] (setting [12]), `CN(C(=O)CCC[S+]([O-])c1ccc2c(c1)CN1CC(=O)NC1=N2)C1CCCCC1` (stereo unspecified) yielded a 25% effect concentration (IC25) of 6.2 µM. The values for the IC50 result in the experiment listed under Homo sapiens [4] and against Phosphodiesterase 3 [5] were “Not Active” and 1.7 µM, respectively.
The compound `CN(C(=O)CCCOc1ccc2c(c1)CN1C(=N2)NC(=O)[C@H]1c1ccccc1)C1CCCCC1` came in with an IC25 in [1] (setting [13]) of 3.3 µM. Also, the concentration for half-maximal inhibition (IC50) entry in the experiment listed under Homo sapiens [4] is “Not Active”; against Phosphodiesterase 3 [5] it was 3.3 µM.
In turn, `CN(C(=O)CCCOc1ccc2nc3n(c(=O)c2c1)CC(=O)N3)C1CCCCC1` registered an IC25 in experiment [7] of 2.9 µM. For the same compound, the results for the 50% inhibitory concentration (IC50) entry in the experiment filed under Homo sapiens [4] and against Phosphodiesterase 3 [5] were “Not Active” and 5.4 µM, respectively.
As to `CC(C)[C@@H]1C(=O)NC2=Nc3ccc(OCCCC(=O)N(C)C4CCCCC4)cc3CN21`, in experiment [1] (setting [13]), the IC25 was found to be 6 µM. The IC50 result is “Not Active” in the experiment listed under Homo sapiens [4] and 10 µM at Phosphodiesterase 3 [5].
The compound `CN(C(=O)CCCOc1ccc2nc3n(c(=O)c2c1)CCN3)C1CCCCC1` gave an IC25 in experiment [7] of 3.7 µM. Further, the IC50 entry in the experiment listed under Homo sapiens [4] was “Not Active”; against Phosphodiesterase 3 [5], 25 µM.
With `COC1=NC2=Nc3ccc(OCCCC(=O)N(C)C4CCCCC4)cc3CN2C1`, in [1] (setting [13]), the 25% effect level (IC25) was put at 2.7 µM. The figures for the IC50 entry in the experiment listed under Homo sapiens [4] and at Phosphodiesterase 3 [5] were “Not Active” and 9.6 µM, respectively.
Regarding `CN1C(=O)CN2Cc3cc(OCCCC(=O)N(C)C4CCCCC4)ccc3N=C21`, in experiment [1] (setting [12]), the IC25 came out at 39 µM. Besides, the IC50 result in the experiment filed under Homo sapiens [4] is “Not Active”; against Phosphodiesterase 3 [5] it was 76 µM.
Turning to `CN(C(=O)CCCOc1ccc2c(c1)CN1CC(=O)NC1=N2)C1CCCCC1` [LIXAZINONE], the Ratio in the experiment filed under Homo sapiens [8] is recorded as 10.8. The concentration for half-maximal inhibition (IC50) in [9] stood at 0.11 µM; against Phosphodiesterase 3 [11] it was 0.0102 µM. Moreover, the IC25 in experiment [10] was found to be 0.0041 µM.
In the case of `CNC(=O)CCCOc1ccc2c(c1)CN1CC(=O)NC1=N2`, in experiment [1] (setting [13]), the IC25 amounted to 1.3 µM. For the same compound, the IC50 result in the experiment filed under Homo sapiens [4] was “Not Active”; on Phosphodiesterase 3 [5], 1.6 µM.
Turning to `O=C(O)CCCOc1ccc2c(c1)CN1CC(=O)NC1=N2`, the IC25 in experiment [1] (setting [13]) was determined as 0.13 µM. Also, the values for the half-maximal inhibitory concentration (IC50) entry in the experiment listed under Homo sapiens [4] and against Phosphodiesterase 3 [5] were “Not Active” and 0.28 µM, respectively.
Take `CC(C)[C@H]1C(=O)NC2=Nc3ccc(OCCCC(=O)N(C)C4CCCCC4)cc3CN21`: the IC25 in experiment [1] (setting [12]) stood at 6.4 µM. The values for the IC50 entry in the experiment listed under Homo sapiens [4] and against Phosphodiesterase 3 [5] were “Not Active” and above 10 µM, respectively.
As for `O=C1CN2Cc3cc(OCCCC(=O)N(C4CCCCC4)C4CCCCC4)ccc3N=C2N1`, the Ratio in the experiment listed under Homo sapiens [8] was found to be 300. Further, the IC50 in experiment [9] was 0.42 µM; against Phosphodiesterase 3 [5], 0.00145 µM. The IC25 in experiment [7] was found to be 0.016 µM.
The matching figures for `CN(C(=O)COc1ccc2c(c1)CN1CC(=O)NC1=N2)C1CCCCC1`: 8.5, 7 µM, 0.82 µM and 4.4 µM.
The compound `CN(C(=O)CCCOc1ccc2c(c1)CN1C(=N2)NC(=O)[C@@H]1c1ccccc1)C1CCCCC1` displayed a 25% effect concentration (IC25) in [1] (setting [13]) of 4.2 µM. Besides, the 50% inhibitory concentration (IC50) result in the experiment listed under Homo sapiens [4] is “Not Active”; on Phosphodiesterase 3 [5] it was 3.8 µM.
`CN(C(=O)CCCOc1ccc2c(c1)CN1CCNC1=N2)C1CCCCC1` registered an IC25 in [1] (setting [12]) of 21 µM. In addition, the half-maximal inhibitory concentration (IC50) entry in the experiment filed under Homo sapiens [4] was “Not Active”; against Phosphodiesterase 3 [5] it was 27 µM.
In the case of `O=C1CN2Cc3cc(OCCCC(=O)N(CCO)C4CCCCC4)ccc3N=C2N1`, the Ratio in the experiment listed under Homo sapiens [8] was 228. Moreover, the half-maximal inhibitory concentration (IC50) in [9] was 2.85 µM; at Phosphodiesterase 3 [5], 0.0125 µM. Besides, the 25% effect level in [7] (IC25) was put at 0.07 µM.
Taken in the same sequence, the figures for `CN(C(=O)CCCOc1ccc2c(c1)CN1CC(=O)NC1=N2)c1ccccc1` were 15, 0.39 µM, 0.026 µM and 0.35 µM.
